Experimental data from ChEMBL document CHEMBL1157797, “The alternative medicine pawpaw and its acetogenin constituents suppress tumor angiogenesis via the HIF-1/VEGF pathway” (J Nat Prod, 2010).
Activity calls are given as the source filed them.

How the values were obtained:
[1] = molecular target: T1, Hypoxia inducible factors; HIF-1-alpha, HIF-2-alpha (Homo sapiens, UniProt Q16665+Q99814); experiment: Inhibition of chemical hypoxia-induced HIF1 activation in human T47D cells in presence of 1, 10-phenanthrolin by HRE3-TK-luc reporter assay; format: cell-based
[2] = test system: MDA-MB-231; experiment: Cytotoxicity against human MDA-MB-231 cells assessed as suppression of cell proliferation under normoxic condition at 100 nM after 6 days relative to control; format: functional
[3] = test system: DU-145; experiment: Cytotoxicity against human DU145 cells assessed as suppression of cell proliferation under normoxic condition at 100 nM after 6 days relative to control; format: functional
[4] = test system: PC-3; experiment: Cytotoxicity against human PC3 cells assessed as suppression of cell proliferation under normoxic condition at 100 nM after 6 days relative to control; format: functional
[5] = test system: T47D; experiment: Cytotoxicity against human T47D cells assessed as suppression of cell proliferation under normoxic condition at 10 nM after 6 days relative to control; format: functional
[6] = test system: HUVEC; experiment: Cytotoxicity against HUVEC cells; format: cell-based; details: human
[7] = test system: T47D; experiment: Inhibition of hypoxia-induced GLUT1 mRNA expression in human T47D cells at 0.1 uM in presence of 1% O2 for 16 hrs by RT-PCR; format: functional
Summary of the method: (§1)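 T47D cells treated under hypoxia (1% O2, 16 h). GLUT-1 or VEGF mRNA measured by quantitative real-time RT-PCR and normalised to 18S rRNA. Reported relative to the normoxic control, mean ± SD, n = 3.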

[8] = molecular target: T1, Hypoxia inducible factors; HIF-1-alpha, HIF-2-alpha; experiment: Inhibition of hypoxia-induced HIF1 activation in human T47D cells in presence of 1% O2 by HRE3-TK-luc reporter assay; format: cell-based
Summary of the method: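 T47D cells carrying the pHRE3-TK-Luc reporter, made hypoxic at 1% O2. HIF-1 activation read as luciferase signal over a concentration range, giving IC50. Data are means ± SEM, n = 3.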

[9] = test system: T47D; experiment: Inhibition of hypoxia-induced VEGF mRNA expression in human T47D cells at 0.1 uM in presence of 1% O2 for 16 hrs by RT-PCR; format: functional; summary of the method: as §1
[10] = test system: PC-3; experiment: Cytotoxicity against human PC3 cells assessed as suppression of cell proliferation under normoxic condition after 48 hrs relative to control; format: functional, cell-based
Summary of the method: (§2)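 Four human tumour lines (T47D, MDA-MB-231, PC-3, DU-145) exposed to acetogenins (1 to 100 nM, half-log steps) or crude extract (0.01 to 1 μg/mL, half-log steps) for 48 h, either normoxic (95% air) or hypoxic (1% O2). Proliferation/viability expressed relative to untreated control. Final solvent below 0.5% (v/v).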

[11] = test system: T47D; experiment: Cytotoxicity against human T47D cells assessed as suppression of cell proliferation under normoxic condition after 48 hrs relative to control; format: functional, cell-based; summary of the method: as §2
[12] = test system: T47D; experiment: Cytotoxicity against human T47D cells assessed as suppression of cell proliferation under hypoxic condition after 48 hrs relative to control; format: functional, cell-based; summary of the method: as §2
[13] = test system: PC-3; experiment: Cytotoxicity against human PC3 cells assessed as suppression of cell proliferation under hypoxic condition after 48 hrs relative to control; format: functional, cell-based; summary of the method: as §2
[14] = test system: T47D; experiment: Inhibition of ATP in human T47D cells under hypoxia for 16 hrs at 0.1 to 0.3 uM; format: functional, cell-based
[15] = molecular target: T1, Hypoxia inducible factors; HIF-1-alpha, HIF-2-alpha; experiment: Inhibition of hypoxia-induced HIF1 activation in human PC3 cells by HRE3-TK-luc reporter assay; format: cell-based; details: PC-3, concentration not given here
Summary of the method: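 HIF-1 activation in PC-3 cells induced by hypoxia (1% O2) and read with the pHRE3-TK-Luc luciferase reporter. Concentration-response, IC50/EC50 derived. Data are means ± SEM, n = 3.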

[16] = test system: MDA-MB-231; experiment: Cytotoxicity against human MDA-MB-231 cells assessed as suppression of cell proliferation under hypoxic condition after 48 hrs relative to control; format: functional, cell-based; summary of the method: as §2
[17] = test system: DU-145; experiment: Cytotoxicity against human DU145 cells assessed as suppression of cell proliferation under hypoxic condition after 48 hrs relative to control; format: functional, cell-based; summary of the method: as §2
[18] = test system: DU-145; experiment: Cytotoxicity against human DU145 cells assessed as suppression of cell proliferation under normoxic condition after 48 hrs relative to control; format: functional, cell-based; summary of the method: as §2
[19] = test system: MDA-MB-231; experiment: Cytotoxicity against human MDA-MB-231 cells assessed as suppression of cell proliferation under normoxic condition after 48 hrs relative to control; format: functional, cell-based; summary of the method: as §2
[20] = test system: T47D; experiment: Inhibition of mitochondrial respiratory chain complex 3 in human T47D cells assessed as decrease in oxygen consumption at 0.3 uM; format: functional, cell-based
Summary of the method: (§3)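 Oxygen consumption measured in T47D cells permeabilized with digitonin (30 μM). Complex I respiration started with malate plus pyruvate. Rotenone was added as complex I blocker, then succinate (complex II substrate). Antimycin A was added to block complex III, then TMPD plus ascorbate (complex IV substrates) to restart respiration. Sample added at 0.3 μM.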

[21] = test system: T47D; experiment: Inhibition of mitochondrial respiratory chain complex in human T47D cells assessed as decrease in oxygen consumption in presence of TMPD and ascorbate complex 4 substrate; format: functional, cell-based; summary of the method: as §3
[22] = test system: T47D; experiment: Inhibition of mitochondrial respiratory chain complex 1 in human T47D cells assessed as decrease in oxygen consumption; format: functional, cell-based
Summary of the method: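 Oxygen consumption measured in T47D cells; mean ± SD of three independent experiments. For complex I, cells were permeabilised with digitonin (30 μM) and respiration started with malate plus pyruvate. Follow-up additions: succinate (complex II substrate), antimycin A, and TMPD/ascorbate to test complexes II–IV.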

[23] = test system: T47D; experiment: Inhibition of mitochondrial respiratory chain complex 4 in human T47D cells assessed as decrease in oxygen consumption at 0.3 uM; format: functional, cell-based; summary of the method: as §3
[24] = test system: T47D; experiment: Inhibition of hypoxia-induced HIF1beta protein accumulation in nucleus of human T47D cells by Western blot analysis; format: functional, cell-based
Summary of the method: (§4)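 T47D cells exposed to hypoxia (1% O2, 4 h) with or without treatment. Nuclear extracts prepared and probed for HIF-1α and HIF-1β by Western blot.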

[25] = test system: T47D; experiment: Inhibition of hypoxia-induced HIF1alpha protein accumulation in nucleus of human T47D cells by Western blot analysis; format: functional, cell-based; summary of the method: as §4
[26] = test system: HUVEC; experiment: Inhibition of VEGF-induced angiogenesis in HUVEC cells at 0.1 uM by tube formation assay; format: functional, cell-based; details: Homo sapiens
[27] = test system: T47D; experiment: Inhibition of mitochondrial respiratory chain complex 2 in human T47D cells assessed as decrease in oxygen consumption at 0.3 uM; format: functional, cell-based; summary of the method: as §3
[28] = test system: T47D; experiment: Inhibition of mitochondrial respiratory chain complex in human T47D cells assessed as decrease in oxygen consumption in presence of rotenone and succinate complex 1 substrate; format: functional, cell-based; summary of the method: as §3
[29] = test system: T47D; experiment: Inhibition of mitochondrial respiratory chain complex in human T47D cells assessed as decrease in oxygen consumption in presence of antimycin A complex 3 inhibitor; format: functional, cell-based; summary of the method: as §3
[30] = test system: T47D; experiment: Inhibition of hypoxia-induced VEGF protein expression in human T47D cells at 0.03 to 0.1 uM in presence of 1% O2; format: functional, cell-based
Summary of the method: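 T47D cells exposed to hypoxia with test agent. Secreted VEGF protein in the conditioned medium measured by ELISA and normalised to cellular protein. Mean + SD, n = 3; p values compared with the hypoxia-induced sample.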

[31] = test system: T47D; experiment: Inhibition of hypoxia-induced HIF1beta protein subcellular localization in human T47D cells at 0.3 uM by immunofluorescence based assay; format: functional, cell-based
[32] = test system: T47D; experiment: Inhibition of normoxic human T47D cells at 0.1 uM by tube formation assay; format: functional, cell-based
Summary of the method: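 Conditioned media from T47D cells (normoxic, hypoxic, or hypoxic plus treatment) applied to HUVEC on Matrigel. Tube length and branching points quantified in three random fields, expressed as % of the normoxic-cell medium, mean ± SD.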

CCCCCCCCCCCC[C@@H](O)[C@H]1CC[C@H]([C@H](O)CCCC[C@H](O)CCCCC[C@@H](O)CC2=CC(C)OC2=O)O1 (stereo in doubt; 3) [ANNONACIN]
<30%: Activity [2] | Activity [3] | Activity [4]
> 1000 nM: IC50 [1]
50%: Activity [5]

CCCCCCCCCCCC[C@@H](O)[C@H]1CC[C@H]([C@H](O)CCCC[C@H](O)CCCCC[C@@H](O)CC2=CC(C)OC2=O)O1 (stereo in doubt; 2) [ANNONACIN]
> 1000 nM: IC50 [1]
64%: inhibition at 0.1 µM [9]
Non-toxic: Activity [6]
13 nM: IC50 [8]
72%: inhibition at 0.1 µM [7]

CCCCCCCCCCCC[C@@H](O)[C@H]1CC[C@H]([C@H](O)CCCC[C@H](O)CCCCC[C@@H](O)CC2=CC(C)OC2=O)O1 (stereo in doubt; 3)
50%: inhibition [15]
inactive: Activity [10] | Activity [11] | Activity [12] | Activity [13] | inhibition [14] | Activity [16] | Activity [17] | Activity [18] | Activity [19]

CCCCCCCCCCCC[C@@H](O)[C@H]1CC[C@H]([C@H]2CC[C@H]([C@H](O)CCC(O)CCCCCC(O)CC3=CC(C)OC3=O)O2)O1 (stereo not given in full)
12 nM: IC50 [8]
62%: inhibition at 0.1 µM [9]
Non-toxic: Activity [6]
50%: inhibition [15] | Activity [5]
active: inhibition [22] Dose-dependent effect | inhibition [25] Dose-dependent effect | inhibition [26] | inhibition [30] | inhibition [31]
> 1000 nM: IC50 [1]
inactive: inhibition [20] | Activity [10] | Activity [11] | inhibition [21] | Activity [12] | inhibition [23] | inhibition [24] | Activity [13] | inhibition [14] | inhibition [27] | inhibition [28] | inhibition [29] | Activity [16] | inhibition [32] | Activity [17] | Activity [18] | Activity [19]
<30%: Activity [2] | Activity [3] | Activity [4]
80%: inhibition at 0.1 µM [7]

CCCCCCCCCCCC[C@@H](O)[C@H]1CC[C@H]([C@H](O)CCCC[C@H](O)CCCCC[C@@H](O)CC2=CC(C)OC2=O)O1 (stereo in doubt; 2)
50%: inhibition [15]
active: inhibition [22] Dose-dependent effect | inhibition [25] Dose-dependent effect | inhibition [26] | inhibition [30] | inhibition [31]
inactive: Activity [10] | Activity [11] | Activity [12] | inhibition [24] | Activity [13] | inhibition [14] | Activity [16] | inhibition [32] | Activity [17] | Activity [18] | Activity [19]

C=C(C)[C@H]1Cc2c(ccc3c2O[C@@H]2COc4cc(OC)c(OC)cc4[C@@H]2C3=O)O1
active: inhibition [22] Dose-dependent effect
